Results reported in PMC7983942 (Clinical Pharmacology and Therapeutics, 2020).

Molecular target: T1, OCT1 (Homo sapiens, UniProt O15245)
T1 sequence (O15245 1-554): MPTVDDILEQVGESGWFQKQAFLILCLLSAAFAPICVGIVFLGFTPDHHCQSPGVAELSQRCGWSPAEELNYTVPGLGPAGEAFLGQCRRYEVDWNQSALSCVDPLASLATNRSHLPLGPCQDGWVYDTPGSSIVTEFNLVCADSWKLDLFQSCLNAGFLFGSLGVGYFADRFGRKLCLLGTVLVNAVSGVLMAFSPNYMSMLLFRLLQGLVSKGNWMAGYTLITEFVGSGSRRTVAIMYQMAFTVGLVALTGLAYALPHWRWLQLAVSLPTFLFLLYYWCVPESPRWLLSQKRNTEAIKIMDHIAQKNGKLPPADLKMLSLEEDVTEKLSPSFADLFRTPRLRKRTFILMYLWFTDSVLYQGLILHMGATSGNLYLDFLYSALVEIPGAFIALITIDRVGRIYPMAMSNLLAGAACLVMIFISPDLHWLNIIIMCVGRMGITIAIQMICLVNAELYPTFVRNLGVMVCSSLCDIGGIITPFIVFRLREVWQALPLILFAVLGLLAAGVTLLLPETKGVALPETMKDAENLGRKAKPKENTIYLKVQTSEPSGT
Assay: Uptake into transporter-transfected vs wild-type HEK293 cells
Format: in vitro ADME
Conditions: metformin 20 µM, two to four minutes
Method in brief: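 Transfected HEK293 lines were OAT2 and OCT1, each run against wild-type cells, seeded on poly-D-lysine plates. Culture was 48 h at 37°C in DMEM with 10% FBS plus 1% gentamycin, 1% sodium pyruvate and 50 µg/mL hygromycin B. Probes were cyclic GMP 0.5 µM (OAT2) and metformin 20 µM (OCT1), over 2–4 min; test compound was 1 µM for 2 min. After four ice-cold washes and methanol lysis, the uptake ratio versus wild-type and the ratio of ratios were derived; n=3 in one experiment.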

Uptake ratio (vs. wild‐type HEK293 cells), probe: 15.4 ± 1.06
SMILES: CN(C)C(=N)N=C(N)N [metformin]
